In brackets after ≈: the same amount, converted by molar mass. Activity calls are given as the source filed them. The rule behind the calls is not given here.
Legend:
Type in all cases: functional
Candida albicans [1] = assay: Antifungal activity against Candida albicans up to 24 hrs
Outline: (§1)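 MFC in tubes of standardized spore suspension (10⁴ CFU/mL) of clinical isolates, each dosed with compound at increasing concentrations starting from the MIC. Controls: solvent at its highest level, and fluconazole. CFU counted and viability checked at intervals over 0–24 h. MFC is the lowest concentration killing about 99% of viable CFU.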

Candida albicans [2] = assay: Antifungal activity against Candida albicans by agar diffusion technique
Outline: (§2)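 Clinical isolates (A. flavus mold; C. albicans yeast), spore suspension standardized at 10⁴ CFU/mL. DMSO stocks diluted to a concentration series. Approximate MIC by agar diffusion (well technique), taken as the concentration giving minimal inhibition around the well.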

Candida albicans [3] = assay: Antifungal activity against Candida albicans at 100 ppm; conditions: for zone of inhibition at 100 ppm: read-out: DIZ
Outline: (§3)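 Agar well diffusion against clinical isolates (A. flavus mold; C. albicans yeast); standardized spore suspension 10⁴ CFU/mL. Compounds dissolved in DMSO as a parent stock, diluted to test levels (100, 300, 500, 1000 ppm).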

Aspergillus flavus [4] = assay: Antifungal activity against Aspergillus flavus at 1000 ppm; conditions: for zone of inhibition at 1000 ppm: read-out: DIZ; outline: as §3
Aspergillus flavus [5] = assay: Antifungal activity against Aspergillus flavus up to 24 hrs; outline: as §1
Aspergillus flavus [6] = assay: Antifungal activity against Aspergillus flavus at 100 ppm
Outline: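 Clinical isolate of A. flavus (mold) tested by agar diffusion, well technique, using a standardized spore suspension of 10⁴ CFU/mL. Compounds were dissolved in dimethylsulphoxide and diluted from a parent stock.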

Aspergillus flavus [7] = assay: Antifungal activity against Aspergillus flavus at 300 ppm; conditions: for zone of inhibition at 300 ppm: read-out: DIZ; outline: as §3
Candida albicans [8] = assay: Antifungal activity against Candida albicans at 1000 ppm; conditions: read-out: DIZ; outline: as §3
Candida albicans [9] = assay: Antifungal activity against Candida albicans at 300 ppm; conditions: for zone of inhibition at 300 ppm: read-out: DIZ; outline: as §3
Aspergillus flavus [10] = assay: Antifungal activity against Aspergillus flavus at 500 ppm; conditions: for zone of inhibition at 500 ppm: read-out: DIZ; outline: as §3
Aspergillus flavus [11] = assay: Antifungal activity against Aspergillus flavus by agar diffusion technique; outline: as §2
Candida albicans [12] = assay: Antifungal activity against Candida albicans at 500 ppm; conditions: for zone of inhibition at 500 ppm: read-out: DIZ; outline: as §3

Structure (SMILES)	MFC (Candida albicans [1])	MIC (Candida albicans [2]) [µg/mL]	zone of inhibition at 100 ppm (Candida albicans [3]) [mm]	zone of inhibition at 1000 ppm (Aspergillus flavus [4]) [mm]	MFC (Aspergillus flavus [5])	zone of inhibition at 100 ppm (Aspergillus flavus [6]; read-out: DIZ) [mm]	zone of inhibition at 300 ppm (Aspergillus flavus [7]) [mm]	zone of inhibition at 1000 ppm (Candida albicans [8]) [mm]	zone of inhibition at 300 ppm (Candida albicans [9]) [mm]	zone of inhibition at 500 ppm (Aspergillus flavus [10]) [mm]	MFC (Aspergillus flavus [11]) [µg/mL]	zone of inhibition at 500 ppm (Candida albicans [12]) [mm]	diameter of the inhibition zone (DIZ) (Candida albicans [3])	diameter of the inhibition zone (DIZ) (Aspergillus flavus [6])	diameter of the inhibition zone (DIZ) (Aspergillus flavus [7])	MIC (Aspergillus flavus [11])	diameter of the inhibition zone (DIZ) (Aspergillus flavus [4])	diameter of the inhibition zone (DIZ) (Aspergillus flavus [10])	diameter of the inhibition zone (DIZ) (Candida albicans [9])	diameter of the inhibition zone (DIZ) (Candida albicans [12])
OC(Cn1cncn1)(Cn1cncn1)c1ccc(F)cc1F [FLUCONAZOLE]	300 µg/mL (≈ 980 µM)	100 (≈ 327 µM)	< 10	> 16	300 µg/mL (≈ 980 µM)	< 10	10	> 16	10	> 16	100 (≈ 327 µM)	> 16								
O=C(O)CCn1nc2sc3ccccc3n2c1=S	inactive	300 (≈ 1070 µM)		10	inactive			> 16	< 10	< 10		10	inactive	inactive	inactive	500 µg/mL (≈ 1790 µM)				
NNC(=O)CSc1nnc2sc3ccccc3n12	500 µg/mL (≈ 1790 µM)	100 (≈ 358 µM)	< 10		inactive			> 16	< 10			10		inactive	inactive	inactive	inactive	inactive		
O=C(CSc1nnc2sc3ccccc3n12)N(C(=O)NC1CCCCC1)C1CCCCC1	inactive	100 (≈ 212 µM)	< 10	> 16	500 µg/mL (≈ 1060 µM)		< 10	> 16	< 10	10		10		inactive		300 µg/mL (≈ 636 µM)				
COC(=O)CCNC(=O)CSc1nnc2sc3ccccc3n12	inactive	1000 (≈ 2850 µM)		< 10	inactive			< 10					inactive	inactive	inactive	inactive		inactive	inactive	inactive
COC(=O)[C@H](CCSC)NC(=O)CSc1nnc2sc3ccccc3n12	inactive	1000 (≈ 2440 µM)			inactive			< 10					inactive	inactive	inactive	inactive	inactive	inactive	inactive	inactive
Sc1nnc2sc3ccccc3n12	500 µg/mL (≈ 2410 µM)	100 (≈ 482 µM)	< 10	> 16	500 µg/mL (≈ 2410 µM)		< 10	> 16	10	10		> 16		inactive		300 µg/mL (≈ 1450 µM)				
O=C(CCn1nc2sc3ccccc3n2c1=S)N(C(=O)NC1CCCCC1)C1CCCCC1	500 µg/mL (≈ 1030 µM)	100 (≈ 206 µM)	< 10	> 16	inactive		< 10	> 16	10	10		> 16		inactive		300 µg/mL (≈ 618 µM)				
COC(=O)CNC(=O)CSc1nnc2sc3ccccc3n12	inactive	500 (≈ 1490 µM)		< 10	inactive			10				< 10	inactive	inactive	inactive	1000 µg/mL (≈ 2970 µM)		inactive	inactive	
O=C(CCSc1nnc2sc3ccccc3n12)N(C(=O)NC1CCCCC1)C1CCCCC1	inactive	300 (≈ 618 µM)		< 10	inactive			> 16	< 10			10	inactive	inactive	inactive	1000 µg/mL (≈ 2060 µM)		inactive		
CCOC(=O)CSc1nnc2sc3ccccc3n12	inactive	500 (≈ 1700 µM)			inactive			10				< 10	inactive	inactive	inactive	inactive	inactive	inactive	inactive	
COC(=O)CCn1nc2sc3ccccc3n2c1=S	inactive	300 (≈ 1020 µM)		< 10	inactive			> 16	< 10			< 10	inactive	inactive	inactive	1000 µg/mL (≈ 3410 µM)		inactive		
NNC(=O)CCn1nc2sc3ccccc3n2c1=S	inactive	1000 (≈ 3410 µM)			inactive			< 10					inactive	inactive	inactive	inactive	inactive	inactive	inactive	inactive
COC(=O)[C@H](CC(C)C)NC(=O)CSc1nnc2sc3ccccc3n12	inactive	500 (≈ 1270 µM)			inactive			10				< 10	inactive	inactive	inactive	inactive	inactive	inactive	inactive	
COC(=O)C(NC(=O)CSc1nnc2sc3ccccc3n12)C(C)O (racemic)	inactive	500 (≈ 1310 µM)		10	inactive			10				< 10	inactive	inactive	inactive	1000 µg/mL (≈ 2630 µM)		inactive	inactive	
O=C(O)CCSc1nnc2sc3ccccc3n12	inactive	300 (≈ 1070 µM)		10	inactive			> 16	< 10	< 10		10	inactive	inactive	inactive	500 µg/mL (≈ 1790 µM)				
COC(=O)[C@H](CCSC)NC(=O)CCn1nc2sc3ccccc3n2c1=S	inactive	500 (≈ 1180 µM)		< 10	inactive			10				< 10	inactive	inactive	inactive	1000 µg/mL (≈ 2360 µM)		inactive	inactive	
COC(=O)[C@H](CCSC)NC(=O)CCSc1nnc2sc3ccccc3n12	inactive	500 (≈ 1180 µM)		< 10	inactive			10				< 10	inactive	inactive	inactive	1000 µg/mL (≈ 2360 µM)		inactive	inactive	
O=C(O)CSc1nnc2sc3ccccc3n12	inactive	300 (≈ 1130 µM)		< 10	500 µg/mL (≈ 1880 µM)			10	< 10			< 10	inactive	inactive	inactive	1000 µg/mL (≈ 3770 µM)		inactive		

— ChEMBL document CHEMBL2390931, “Synthesis and antifungal activity of some s-mercaptotriazolobenzothiazolyl amino acid derivatives” (2013)
